Results from ChEMBL document CHEMBL3588757, “Structure-based design, synthesis and biological testing of piperazine-linked bis-epipodophyllotoxin etoposide analogs” (Bioorg Med Chem, 2015).

Legend:
Assay type in all cases: functional
[1] = system: RPMI-8226; test: Cytotoxicity against human RPMI8226 cells by SRB assay
In short: (§1)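 NCI-60 panel screen; 5-dose testing giving GI50 per cell line, plus a single 10 µM one-dose test. Method details not given beyond the NCI screen.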

[2] = system: LOX IMVI; test: Cytotoxicity against human LOXIMVI cells assessed as cell growth at 5 uM by SRB assay; details: read-out: Activity
[3] = system: ACHN; test: Cytotoxicity against human ACHN cells by SRB assay
[4] = system: SK-OV-3; test: Cytotoxicity against human SKOV3 cells assessed as cell growth at 0.005 uM by SRB assay; details: read-out: Activity
[5] = system: HOP-92; test: Cytotoxicity against human HOP92 cells assessed as cell growth at 5 uM by SRB assay; details: read-out: Activity
In short: (§2)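 Measured in the NCI-60 human tumour cell line panel using five-dose testing. Growth was recorded at each dose for each cell line, and a GI50 was derived for each line.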

[6] = system: SF-268; test: Cytotoxicity against human SF268 cells assessed as cell growth at 0.5 uM by SRB assay; details: read-out: Activity
[7] = system: BT-549; test: Cytotoxicity against human BT549 cells assessed as cell growth at 0.5 uM by SRB assay; details: read-out: Activity
[8] = system: SK-OV-3; test: Cytotoxicity against human SKOV3 cells assessed as cell growth at 5 uM by SRB assay; details: read-out: Activity
[9] = system: SR; test: Cytotoxicity against human SR cells assessed as cell growth at 50 uM by SRB assay; details: read-out: Activity
[10] = system: CCRF-CEM; test: Cytotoxicity against human CCRF-CEM cells assessed as cell growth at 0.5 uM by SRB assay; details: read-out: Activity
[11] = system: SF-295; test: Cytotoxicity against human SF295 cells assessed as cell growth at 0.005 uM by SRB assay; details: read-out: Activity
[12] = system: MCF7; test: Cytotoxicity against human MCF7 cells assessed as cell growth at 5 uM by SRB assay; details: read-out: Activity
[13] = system: MDA-MB-231; test: Cytotoxicity against human MDA-MB-231/ATCC cells by SRB assay; in short: as §1
[14] = Cytotoxicity against human Hs578T cells by SRB assay; details: Hs-578T; in short: as §2
[15] = system: BT-549; test: Cytotoxicity against human BT549 cells by SRB assay
[16] = system: SK-MEL-5; test: Cytotoxicity against human SK-MEL-5 cells assessed as cell growth at 0.5 uM by SRB assay; details: read-out: Activity
[17] = system: SF-295; test: Cytotoxicity against human SF295 cells by SRB assay; in short: as §1
[18] = system: PC-3; test: Cytotoxicity against human PC3 cells assessed as cell growth at 5 uM by SRB assay; details: read-out: Activity
[19] = system: IGROV-1; test: Cytotoxicity against human IGROV1 cells assessed as cell growth at 5 uM by SRB assay; details: read-out: Activity
[20] = system: UACC-257; test: Cytotoxicity against human UACC257 cells by SRB assay; in short: as §1
[21] = system: SF-268; test: Cytotoxicity against human SF268 cells assessed as cell growth at 0.005 uM by SRB assay; details: read-out: Activity
[22] = system: SW-620; test: Cytotoxicity against human SW620 cells by SRB assay; in short: as §1
[23] = system: ACHN; test: Cytotoxicity against human ACHN cells assessed as cell growth at 0.05 uM by SRB assay; details: read-out: Activity
[24] = system: MDA-MB-468; test: Cytotoxicity against human MDA-MB-468 cells assessed as cell growth at 50 uM by SRB assay; details: read-out: Activity
[25] = system: MDA-MB-435; test: Cytotoxicity against human MDA-MB-435 cells assessed as cell growth at 50 uM by SRB assay; details: read-out: Activity
[26] = system: RXF 393; test: Cytotoxicity against human RXF393 cells assessed as cell growth at 50 uM by SRB assay; details: read-out: Activity
[27] = system: PC-3; test: Cytotoxicity against human PC3 cells by SRB assay; in short: as §1
[28] = system: HCT-15; test: Cytotoxicity against human HCT15 cells assessed as cell growth at 5 uM by SRB assay; details: read-out: Activity; in short: as §2
[29] = system: MDA-MB-435; test: Cytotoxicity against human MDA-MB-435 cells assessed as cell growth at 0.005 uM by SRB assay; details: read-out: Activity
[30] = system: OVCAR-3; test: Cytotoxicity against human OVCAR3 cells assessed as cell growth at 0.05 uM by SRB assay; details: read-out: Activity
[31] = system: M14; test: Cytotoxicity against human M14 cells assessed as cell growth at 50 uM by SRB assay; details: read-out: Activity
[32] = system: UACC-257; test: Cytotoxicity against human UACC257 cells assessed as cell growth at 0.05 uM by SRB assay; details: read-out: Activity
[33] = system: NCI-H226; test: Cytotoxicity against human NCI-H226 cells assessed as cell growth at 0.005 uM by SRB assay; details: read-out: Activity
[34] = system: U-251; test: Cytotoxicity against human U251 cells assessed as cell growth at 5 uM by SRB assay; details: read-out: Activity
[35] = system: NCI-H522; test: Cytotoxicity against human NCI-H522 cells assessed as cell growth at 50 uM by SRB assay; details: read-out: Activity
[36] = system: OVCAR-8; test: Cytotoxicity against human OVCAR8 cells assessed as cell growth at 50 uM by SRB assay; details: read-out: Activity
[37] = system: SW-620; test: Cytotoxicity against human SW620 cells assessed as cell growth at 5 uM by SRB assay; details: read-out: Activity
[38] = Cytotoxicity against human NCI-ADR-RES cells assessed as cell growth at 0.005 uM by SRB assay; details: read-out: Activity
[39] = read-out: LC50 (the source's name)
[40] = read-out: pLC50 (the source's name) (converted)

With `COc1cc([C@@H]2c3cc4c(cc3[C@@H](NC(=O)CN3CCN(CCCCCCCCCCN5CCN(CC(=O)N[C@@H]6c7cc8c(cc7[C@@H](c7cc(OC)c(O)c(OC)c7)[C@H]7C(=O)OC[C@@H]76)OCO8)CC5)CC3)[C@H]3COC(=O)[C@H]23)OCO4)cc(OC)c1O` the GI50 ([1]; read-out: GI50) was 16.3 nM, the CC50 [1, 39] was over 50000 nM and the TGI ([1]; read-out: TGI) was 369 nM. The GI50 ([1]; read-out: pGI50 (converted)) was 16.2 nM, the CC50 [1, 40] was over 50100 nM and the TGI ([1]; read-out: pTGI (converted)) was 372 nM. It also gave a growth at 5 µM [2] of -80%, a GI50 ([3]; read-out: GI50) of 320 nM and a CC50 [3, 39] of 2950 nM. The TGI ([3]; read-out: TGI) was 1110 nM, the GI50 ([3]; read-out: pGI50 (converted)) was 324 nM and the CC50 [3, 40] was 2950 nM. The TGI ([3]; read-out: pTGI (converted)) was 1120 nM, the growth at 0.005 µM [4] was 98% and the growth at 5 µM [5] was -9%. The growth at 0.5 µM [6] was 49%, the growth at 0.5 µM [7] was 58% and the growth at 5 µM [8] was 4%. The growth at 50 µM [9] was -12%, the growth at 0.5 µM [10] was 4% and the growth at 0.005 µM [11] was 92%. The growth at 5 µM [12] was 18%, the GI50 ([13]; read-out: GI50) was 958 nM and the CC50 [13, 39] was 18300 nM. The TGI ([13]; read-out: TGI) was 2280 nM, the GI50 ([13]; read-out: pGI50 (converted)) was 955 nM and the CC50 [13, 40] was 18200 nM. It also gave a TGI ([13]; read-out: pTGI (converted)) of 2290 nM, a GI50 ([14]; read-out: GI50) of 2800 nM and a CC50 [14, 39] of over 50000 nM. For the same compound, the TGI ([14]; read-out: TGI) was 22200 nM, the GI50 ([14]; read-out: pGI50 (converted)) was 2820 nM and the CC50 [14, 40] was over 50100 nM. For the same compound, the TGI ([14]; read-out: pTGI (converted)) was 22400 nM, the GI50 ([15]; read-out: GI50) was 576 nM and the TGI ([15]; read-out: TGI) was 1460 nM. It also gave a GI50 ([15]; read-out: pGI50 (converted)) of 575 nM, a TGI ([15]; read-out: pTGI (converted)) of 1480 nM and a growth at 0.5 µM [16] of 83%. For the same compound, the GI50 ([17]; read-out: GI50) was 894 nM, the CC50 [17, 39] was over 50000 nM and the TGI ([17]; read-out: TGI) was 9490 nM. For the same compound, the GI50 ([17]; read-out: pGI50 (converted)) was 891 nM, the CC50 [17, 40] was over 50100 nM and the TGI ([17]; read-out: pTGI (converted)) was 9550 nM. The growth at 5 µM [18] was 17%, the growth at 5 µM [19] was 9% and the GI50 ([20]; read-out: GI50) was 679 nM. It also gave a CC50 [20, 39] of 2630 nM, a TGI ([20]; read-out: TGI) of 1340 nM and a GI50 ([20]; read-out: pGI50 (converted)) of 676 nM. The CC50 [20, 40] was 2630 nM, the TGI ([20]; read-out: pTGI (converted)) was 1350 nM and the growth at 0.005 µM [21] was 97%. For the same compound, the GI50 ([22]; read-out: GI50) was 372 nM, the CC50 [22, 39] was 3380 nM and the TGI ([22]; read-out: TGI) was 1330 nM. The GI50 ([22]; read-out: pGI50 (converted)) was 372 nM, the CC50 [22, 40] was 3800 nM and the TGI ([22]; read-out: pTGI (converted)) was 1320 nM. It also gave a growth at 0.05 µM [23] of 88%, a growth at 50 µM [24] of -69% and a growth at 50 µM [25] of -40%. The growth at 50 µM [26] was -47%, the GI50 ([27]; read-out: GI50) was 903 nM and the CC50 [27, 39] was 47700 nM. The TGI ([27]; read-out: TGI) was 8940 nM, the GI50 ([27]; read-out: pGI50 (converted)) was 912 nM and the CC50 [27, 40] was 47900 nM. For the same compound, the TGI ([27]; read-out: pTGI (converted)) was 8910 nM, the growth at 5 µM [28] was -69% and the growth at 0.005 µM [29] was 96%. The growth at 0.05 µM [30] was 73%, the growth at 50 µM [31] was -49% and the growth at 0.05 µM [32] was 97%. It also gave a growth at 0.005 µM [33] of 92%, a growth at 5 µM [34] of 9% and a growth at 50 µM [35] of -55%. For the same compound, the growth at 50 µM [36] was -19%, the growth at 5 µM [37] was -63% and the growth at 0.005 µM [38] was 97%.
